Converted amounts (≈) assume the structure as drawn.
Columns and labels:
Renin = target: T1, Renin (Homo sapiens, UniProt P00797); assay: Inhibitory concentration against human plasma renin at pH 7.4; format: cell-free
T1 sequence (P00797 whole entry): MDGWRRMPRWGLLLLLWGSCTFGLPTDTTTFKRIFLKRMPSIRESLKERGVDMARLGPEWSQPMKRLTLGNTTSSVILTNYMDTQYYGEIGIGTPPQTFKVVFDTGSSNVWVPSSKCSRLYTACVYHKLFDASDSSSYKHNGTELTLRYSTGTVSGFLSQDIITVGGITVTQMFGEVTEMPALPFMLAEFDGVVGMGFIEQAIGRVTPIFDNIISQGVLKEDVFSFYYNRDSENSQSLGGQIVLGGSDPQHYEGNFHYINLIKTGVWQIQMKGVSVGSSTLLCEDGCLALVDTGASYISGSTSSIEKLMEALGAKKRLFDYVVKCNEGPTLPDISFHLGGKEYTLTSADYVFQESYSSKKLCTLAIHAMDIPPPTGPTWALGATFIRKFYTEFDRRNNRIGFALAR

[1] = Integrated area under the plasma drug level-time curve was determined in systemic circulation after intraduodenal dose of 10 mg/kg in rat; format: ADME, organism-based; parameters: dose 10 mg/kg, route intraduodenal
In short: (§1)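 Intraduodenal 10 mg/kg to anesthetized rats or ferrets. Compound dissolved in ethanol with 110 mol % HCl, then diluted in aqueous hydroxypropyl methylcellulose to 25% ethanol (10 mg/mL). Plasma sampled id rat 15, 30, 60, 120 min; id ferret 5, 15, 30, 60, 120, 180 min. Drug measured by renin inhibition assay or HPLC. AUC in ng h/mL. Bioavailability is relative to iv 1.0 mg/kg (rat) or 0.3 mg/kg (ferret).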

[2] = Partition coefficient in the octanol/water phase at pH 7.4; format: physicochemical
In short: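 log P measured by octanol/water partition at pH 7.4.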

[3] = Bioavailability in ferret (dose 10 mg/kg i.d.); format: ADME, organism-based, Mustela putorius furo; conditions: in vivo; in short: as §1
[4] = Bioavailability in the systemic circulation after 30 minutes was determined after intraduodenal dose of 10 mg/kg in rat by HPLC method; format: ADME, organism-based; conditions: plasma (systemic circulation), read-out: Plasma level
In short: (§2)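 Screening model in anesthetized rats given 10 mg/kg intraduodenally. Formulation was ethanol stock with 110 mol % HCl, diluted with aqueous hydroxypropyl methylcellulose to 25% ethanol. Systemic and portal blood drawn at 10 and 30 min in the same animals. Drug level (ng/mL) measured by HPLC or renin inhibition assay. Mean ± SEM, n = 3 unless noted.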

[5] = Bioavailability in rat (dose 10 mg/kg i.d.); format: ADME, organism-based; conditions: in vivo; in short: as §1
[6] = Integrated area under the plasma drug level-time curve was determined in systemic circulation after intraduodenal dose of 10 mg/kg in ferret; format: ADME, organism-based, Mustela putorius furo; parameters: dose 10 mg/kg, route intraduodenal; in short: as §1
[7] = Bioavailability in the systemic circulation after 10 minutes was determined after intraduodenal dose of 10 mg/kg in rat by HPLC method; format: ADME, organism-based; conditions: plasma (systemic circulation), read-out: Plasma level; in short: as §2
[8] = Peak concentration was determined in systemic circulation after intraduodenal dose of 10 mg/kg in ferret; format: ADME, organism-based, Mustela putorius furo; parameters: dose 10 mg/kg, route intraduodenal; conditions: in vivo, read-out: Activity; in short: as §1
[9] = Peak concentration was determined in systemic circulation after intraduodenal dose of 10 mg/kg in rat; format: ADME, organism-based; parameters: dose 10 mg/kg, route intraduodenal; conditions: in vivo, read-out: Activity; in short: as §1
[10] = Bioavailability in the portal circulation after 10 minutes was determined after intraduodenal dose of 10 mg/kg in rat by HPLC method; format: ADME, organism-based; conditions: plasma (portal circulation), read-out: Plasma level; in short: as §2
[11] = Bioavailability in the portal circulation after 30 minutes was determined after intraduodenal dose of 10 mg/kg in rat by HPLC method; format: ADME, organism-based; conditions: plasma (portal circulation), read-out: Plasma level; in short: as §2
[12] = Solubility at pH 7.4; format: physicochemical; conditions: buffer
[13] = Bioavailability in the systemic circulation after 30 minutes was determined after intraduodenal dose of 10 mg/kg in rat by renin inhibition assay; format: ADME, organism-based; conditions: plasma (systemic circulation), read-out: Plasma level; in short: as §2
[14] = Bioavailability in the systemic circulation after 10 minutes was determined after intraduodenal dose of 10 mg/kg in rat by renin inhibition assay; format: ADME, organism-based; conditions: plasma (systemic circulation), read-out: Plasma level; in short: as §2
[15] = Bioavailability in the portal circulation after 10 minutes was determined after intraduodenal dose of 10 mg/kg in rat by renin inhibition assay; format: ADME, organism-based; conditions: plasma (portal circulation), read-out: Plasma level; in short: as §2
[16] = Bioavailability in the portal circulation after 30 minutes was determined after intraduodenal dose of 10 mg/kg in rat by renin inhibition assay; format: ADME, organism-based; conditions: plasma (portal circulation), read-out: Plasma level; in short: as §2
[17] = Bioavailability was determined after intraduodenal dose of 10 mg/kg in monkey (compared to 1 mg/kg intravenous dose); format: ADME, organism-based; conditions: simiiformes, in vivo, read-out: Bioavailabiility
In short: (§3)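 Anesthetized, salt-depleted cynomolgus monkeys dosed intraduodenally at 10 mg/kg in HCl salt/ethanol–hydroxypropyl methylcellulose vehicle (25% ethanol). Systemic and portal plasma drug levels measured by renin inhibition assay. AUC in ng h/mL. Bioavailability compared against an iv dose of 0.3 mg/kg or 1.0 mg/kg, the latter taken from earlier work. Mean ± SEM.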

[18] = Hypotension peak is percentage change from predose baseline pressure observed after intraduodenal dose of 10 mg/kg in monkey; format: ADME, organism-based; parameters: dose 10 mg/kg, route intraduodenal; conditions: simiiformes, in vivo, other
In short: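 Anesthetized, salt-depleted cynomolgus monkeys given 10 mg/kg intraduodenally. Mean arterial pressure followed for up to 5 h. Peak fall expressed as % change from predose baseline. Difference from baseline significant if P < 0.05. Mean ± SEM.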

[19] = Bioavailability in the systemic circulation after 10 minutes was determined after intraduodenal dose of 15 mg/kg in rat by renin inhibition assay; format: ADME, organism-based; conditions: plasma (systemic circulation), read-out: Plasma level
[20] = Integrated area under the plasma drug level-time curve was determined in portal circulation after intraduodenal dose of 10 mg/kg in monkey; format: ADME, organism-based; parameters: dose 10 mg/kg, route intraduodenal; conditions: simiiformes; in short: as §3
[21] = Peak concentration was determined in systemic circulation after intraduodenal dose of 10 mg/kg in monkey; format: ADME, organism-based; parameters: dose 10 mg/kg, route intraduodenal; conditions: simiiformes, in vivo, read-out: Activity; in short: as §3
[22] = Peak concentration was determined in portal circulation after intraduodenal dose of 10 mg/kg in monkey; format: ADME, organism-based; parameters: dose 10 mg/kg, route intraduodenal; conditions: simiiformes, in vivo, read-out: Activity; in short: as §3
[23] = Integrated area under the plasma drug level-time curve was determined in systemic circulation after intraduodenal dose of 10 mg/kg in monkey; format: ADME, organism-based; parameters: dose 10 mg/kg, route intraduodenal; conditions: simiiformes; in short: as §3

| IC50 (Renin) [nM] | logD [2] | concentration at 0.5 h [4] [ng/mL] | concentration at 10 min [7] [ng/mL] | concentration at 10 min [10] [ng/mL] | concentration at 0.5 h [11] [ng/mL] | solubility [12] [µg/mL] | SMILES | other results |
| --- | --- | --- | --- | --- | --- | --- | --- | --- |
| 33 |  |  |  |  |  |  | CC(C)C[C@H](O)[C@H](O)[C@H](CC1CCCCC1)NC(=O)[C@H](Cc1cscn1)NC(=O)[C@@H](CC(=O)N(C)CCc1c[nH]c2ccccc12)Cc1ccccc1 |  |
| 1.6 | > 4.2 | 300 | 220 | 2200 | 4500 | 14 (≈ 20.3 µM) | CC(C)C[C@H](O)[C@H](O)[C@H](CC1CCCCC1)NC(=O)[C@H](Cn1cccn1)NC(=O)[C@@H](CC(=O)N(C)CCc1ccccn1)Cc1ccccc1 | AUC [1]: 760 ng·h/mL; bioavailability [3]: 35%; bioavailability [5]: 20%; AUC [6]: 870 ng·h/mL; Cmax [8]: 400 ng/mL; Cmax [9]: 460 ng/mL |
| 1.8 | > 4.5 |  |  |  |  |  | CC(C)C[C@H](O)[C@H](O)[C@H](CC1CCCCC1)NC(=O)[C@H](Cc1cscn1)NC(=O)[C@H](Cc1ccccc1)CS(=O)(=O)N(C)CCc1ccccn1 |  |
| 0.72 | > 4.2 | 230 | 140 | 1900 | 2300 | 44 (≈ 63.3 µM) | CC(C)C[C@H](O)[C@H](O)[C@H](CC1CCCCC1)NC(=O)[C@H](Cc1cscn1)NC(=O)[C@@H](CC(=O)N(C)CCn1cccn1)Cc1ccccc1 |  |
|  | 4.57 |  |  |  |  |  | CC(C)C[C@H](O)[C@H](O)[C@H](CC1CCCCC1)NC(=O)[C@H](Cc1cscn1)NC(=O)[C@H](Cc1ccccc1)CS(=O)(=O)N1CCN(C)CC1 [ZANKIREN] | bioavailability [17]: 5.1%; Change [18]: 37%; AUC [1]: 620 ng·h/mL; concentration at 0.5 h [13]: 440 ng/mL; concentration at 10 min [19]: 280 ng/mL; AUC [20]: 3800 ng·h/mL; bioavailability [3]: 82%; bioavailability [5]: 23%; AUC [6]: 1500 ng·h/mL; Cmax [21]: 130 ng/mL; Cmax [8]: 940 ng/mL; Cmax [9]: 470 ng/mL; Cmax [22]: 2400 ng/mL; AUC [23]: 340 ng·h/mL |

Further lines, the compound ahead of its results:

| SMILES | IC50 (Renin) [nM] | logD [2] | concentration at 0.5 h [4] [ng/mL] | concentration at 10 min [7] [ng/mL] | concentration at 10 min [10] [ng/mL] | concentration at 0.5 h [11] [ng/mL] | solubility [12] [µg/mL] | other results |
| --- | --- | --- | --- | --- | --- | --- | --- | --- |
| COCCN(C)C(=O)C[C@@H](Cc1ccccc1)C(=O)N[C@@H](Cc1cscn1)C(=O)N[C@@H](CC1CCCCC1)[C@@H](O)[C@@H](O)CC(C)C | 4.1 |  | 33 | 33 | 930 | 600 |  |  |
| CC(C)C[C@H](O)[C@H](O)[C@H](CC1CCCCC1)NC(=O)[C@H](Cc1cscn1)NC(=O)[C@@H](CC(=O)N(C)CCN1CCN(C)CC1)Cc1ccccc1 | 8.5 | 3.58 |  |  |  |  |  | concentration at 0.5 h [13]: 74 ng/mL; concentration at 10 min [14]: 80 ng/mL; concentration at 10 min [15]: 580 ng/mL; concentration at 0.5 h [16]: 590 ng/mL |
| CC(C)C[C@H](O)[C@H](O)[C@H](CC1CCCCC1)NC(=O)[C@H](Cn1ccnc1)NC(=O)[C@@H](CC(=O)N(C)CCc1ccccn1)Cc1ccccc1 | 14 |  |  |  |  |  |  |  |
| CC(C)C[C@H](O)[C@H](O)[C@H](CC1CCCCC1)NC(=O)[C@H](Cc1cscn1)NC(=O)[C@@H](CC(=O)N(C)CCc1ccncc1)Cc1ccccc1 | 3 | > 4.2 | 190 |  |  |  | 12 (≈ 17 µM) |  |
